Experimental data taken from ChEMBL document CHEMBL1773065, “Impact of the nature of the substituent at the 3-position of 4H-1,2,4-benzothiadiazine 1,1-dioxides on their opening activity toward ATP-sensitive potassium channels” (J Med Chem, 2011).
Activity calls are given as the source filed them. The calls are words filed in the database; no cut-off is given here.

Key:
[1] = Inhibition of glucose induced insulin secretion from rat Pancreatic islet assessed as percentage of residual insulin release at 50 uM; format: functional
In short: (§1)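 Isolated rat pancreatic islets incubated with 16.7 mM glucose and drug at 0.1–50 μM. Result is insulin release as a percentage of residual release, mean ± SEM (n).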

[2] = Inhibition of glucose induced insulin secretion from rat Pancreatic islet assessed as percentage of residual insulin release at 10 uM; format: functional; in short: as §1
[3] = Inhibition of glucose induced insulin secretion from rat Pancreatic islet assessed as percentage of residual insulin release at 1 uM; format: functional; in short: as §1
[4] = Myorelaxant effect in Wistar rat uterus smooth muscle assessed as inhibition of contractions induced by bolus of oxytocin injected in superfusion system at 100 uM; format: functional; parameters: scale not given: the % may be the effect or the level left
In short: (§2)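 Uteri from fed Wistar rats (150–200 g) given diethylstilboestrol dipropionate i.m. the day before. Tissue superfused; after 30 min stabilization, 20 mU oxytocin boluses given every 10 min until contractions (AUC) were constant. Three or more boluses per drug concentration (10, 50, 100 μM). Mean AUC expressed as percentage of the drug-free response.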

[5] = Myorelaxant effect in Wistar rat uterus smooth muscle assessed as inhibition of contractions induced by bolus of oxytocin injected in superfusion system at 50 uM; format: functional; parameters: scale not given: the % may be the effect or the level left; in short: as §2
[6] = Myorelaxant effect in Wistar rat uterus smooth muscle assessed as inhibition of contractions induced by continuous superfusion of oxytocin in absence ATP-sensitive potassium channel blocker glibenclamide; format: functional
In short: (§3)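 Rat uterus continuously superfused with 50 mU/L oxytocin. Mean of three contraction AUCs set as 100%, then drug added at increasing concentrations, with no glibenclamide or with 1 or 10 μM glibenclamide present continuously. EC50 is the concentration giving 50% residual contraction, mean ± SEM (n).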

[7] = Myorelaxant effect in Wistar rat uterus smooth muscle assessed as inhibition of contractions induced by bolus of oxytocin injected in superfusion system at 10 uM; format: functional; parameters: scale not given: the % may be the effect or the level left; in short: as §2
[8] = Inhibition of glucose induced insulin secretion from rat Pancreatic islet assessed as percentage of residual insulin release; format: functional; in short: as §1
[9] = Dissociation constant, pKa of the compound; format: physicochemical
In short: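 pKa determined by UV spectrophotometry at 25 °C. Spectra recorded in aqueous buffers from pH 5 to 12.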

[10] = Myorelaxant effect in KCl-induced precontracted rat aorta ring VSMC; format: functional, tissue-based
In short: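 Rat aortic rings precontracted with 30 mM KCl. EC50 is the drug concentration giving 50% relaxation, mean ± SEM (n).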

[11] = Myorelaxant effect in Wistar rat uterus smooth muscle assessed as inhibition of contractions induced by continuous superfusion of oxytocin in presence of 10 uM ATP-sensitive potassium channel blocker glibenclamide; format: functional; in short: as §3
[12] = Myorelaxant effect in Wistar rat uterus smooth muscle assessed as inhibition of contractions induced by continuous superfusion of oxytocin in presence of 1 uM ATP-sensitive potassium channel blocker glibenclamide; format: functional; in short: as §3
Rattus norvegicus [13] = organism: Rattus norvegicus; test: Activation of ATP-sensitive potassium channel in glucose and extracellular calcium evoked rat pancreatic islets assessed as reduced 45Calcium outflow at 50 uM in presence of extracellular potassium ion; parameters: scale not given: the % may be the effect or the level left
In short: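 Prelabeled, perifused rat pancreatic islets exposed throughout to 2.8 mM glucose and extracellular Ca2+. Extracellular K+ raised suddenly from 5 to 50 mM, with or without 50 μM drug in the basal medium. Read-out is the magnitude of the increase in 45Ca outflow, in %/min.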

Rattus norvegicus [14] = organism: Rattus norvegicus; test: Activation of ATP-sensitive potassium channel in rat pancreatic islets assessed as decrease in insulinotropic glucose concentration-mediated cytosolic calcium level by fluorimetry
Rattus norvegicus [15] = organism: Rattus norvegicus; test: Activation of ATP-sensitive potassium channel in glucose and extracellular calcium evoked rat pancreatic islets assessed as increased 86Rb outflow at 10 uM by radioisotopic and fluorimetric method in presence of 10 uM ATP-sensitive potassium channel blocker glibenclamide
In short: (§4)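 Prelabeled, perifused rat pancreatic islets in 5.6 mM glucose with extracellular Ca2+. Drug given at 10 or 50 μM with 10 μM glibenclamide present continuously in the medium. Read-out is 86Rb outflow rate. Six individual experiments.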

Rattus norvegicus [16] = organism: Rattus norvegicus; test: Activation of ATP-sensitive potassium channel in glucose and extracellular calcium evoked rat pancreatic islets assessed as decrease in insulin output at 50 uM; conditions: TDE = time-dependent effect
Rattus norvegicus [17] = organism: Rattus norvegicus; test: Activation of ATP-sensitive potassium channel in glucose and extracellular calcium evoked rat pancreatic islets assessed as increase in 86Rb outflow measured per min at 10 uM
In short: (§5)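 Prelabeled rat pancreatic islets, perifused throughout with 5.6 mM glucose and extracellular Ca2+. Drug added at 10 or 50 μM, then withdrawn. Read-out is the increase in 86Rb outflow rate, in %/min. Six individual experiments.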

Rattus norvegicus [18] = organism: Rattus norvegicus; test: Activation of ATP-sensitive potassium channel in glucose and extracellular calcium evoked rat pancreatic islets assessed as reduction in 45Calcium outflow at 50 uM
Rattus norvegicus [19] = organism: Rattus norvegicus; test: Activation of ATP-sensitive potassium channel in glucose and extracellular calcium evoked rat pancreatic islets assessed as increased 86Rb outflow at 50 uM by radioisotopic and fluorimetric method in presence of 10 uM ATP-sensitive potassium channel blocker glibenclamide; in short: as §4
Rattus norvegicus [20] = organism: Rattus norvegicus; test: Activation of ATP-sensitive potassium channel in glucose and extracellular calcium evoked rat pancreatic islets assessed as increase in 86Rb outflow measured per min; in short: as §5
Rattus norvegicus [21] = organism: Rattus norvegicus; test: Activation of ATP-sensitive potassium channel in glucose and extracellular calcium evoked rat pancreatic islets assessed as increase in 86Rb outflow measured per min at 50 uM; in short: as §5
Rattus norvegicus [22] = organism: Rattus norvegicus; test: Activation of ATP-sensitive potassium channel in extracellular calcium deprived and glucose evoked rat pancreatic islets assessed as reduction in 45Calcium outflow at 50 uM
[23] = Inhibition of glucose induced insulin secretion from rat Pancreatic islet assessed as percentage of residual insulin release at 0.1 uM; format: functional
In short: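 Isolated rat pancreatic islets incubated with test drug in the presence of 16.7 mM glucose. Insulin release was measured and expressed as percentage of residual insulin release, given as mean ± SEM with number of determinations (n).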

Rattus norvegicus [24] = organism: Rattus norvegicus; test: Activation of ATP-sensitive potassium channel in rat aorta rings assessed as increased 86Rb outflow at 100 uM in absence of ATP-sensitive potassium channel blocker glibenclamide; format: tissue-based
In short: (§6)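 Prelabeled rat aortic rings perifused throughout with or without 10 μM glibenclamide. Drug applied at 100 μM. Read-out is 86Rb outflow. Four to five individual experiments.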

Rattus norvegicus [25] = organism: Rattus norvegicus; test: Activation of ATP-sensitive potassium channel in rat aorta rings assessed as increased 86Rb outflow at 100 uM in presence of 10 uM ATP-sensitive potassium channel blocker glibenclamide; format: tissue-based; in short: as §6

## Cc1ccc2c(c1)S(=O)(=O)N=C(NC(C)C)N2
[1]
  Activity: 3.5%
[2]
  Activity: 8.5%
[3]
  Activity: 71.3%

## CC(C)SC1=NS(=O)(=O)c2cc(Cl)c(Cl)cc2N1
[1]
  Activity: 12.9%
[2]
  Activity: 70%

## CC1=Nc2ccc(Cl)cc2S(=O)(=O)N1 [DIAZOXIDE]
[4]
  Activity: 67.7%
[5]
  Activity: 76.3%
[6]
  EC50: > 30 µM
[7]
  Activity: 93.8%
[8]
  IC50: 18.4 µM

## CC(C)OC1=NS(=O)(=O)c2cc(Br)ccc2N1
[2]
  Activity: 62.5%

## CC(C)SC1=NS(=O)(=O)c2ccc(Cl)cc2N1
[1]
  Activity: 44%
[2]
  Activity: 80.2%

## CC(C)CC1=NS(=O)(=O)c2cc(F)ccc2N1
[2]
  Activity: 75.3%

## CC(C)NC1=NS(=O)(=O)c2cc(Cl)ccc2N1
[4]
  Activity: 75.6%
[5]
  Activity: 95%
[7]
  Activity: 94.4%
[8]
  IC50: 0.55 µM

## CC(C)CC1=NS(=O)(=O)c2ccccc2N1
[2]
  Activity: 85.2%

## CC(C)SC1=NS(=O)(=O)c2cc(Cl)ccc2N1
[1]
  Activity: 51.3%
[9]
  pKa: 7.01
[4]
  Activity: 2.3%
[2]
  Activity: 104%
[10]
  EC50: 23 µM
[5]
  Activity: 54.7%
[6]
  EC50: > 30 µM
[7]
  Activity: 98.8%
[8]
  IC50: 50 µM

## CC(SC1=NS(=O)(=O)c2cc(Cl)ccc2N1)c1ccccc1 (racemic)
[10]
  EC50: 5.4 µM
[11]
  EC50: 24.2 µM
[6]
  EC50: 4.4 µM
[12]
  EC50: 6.8 µM

## CC(C)NC1=NS(=O)(=O)c2cc(F)ccc2N1
[1]
  Activity: 3.3%
[2]
  Activity: 3.7%

## CC(C)SC1=NS(=O)(=O)c2ccccc2N1
[2]
  Activity: 93.9%

## CC(C)OC1=NS(=O)(=O)c2cc(Cl)ccc2N1
[1]
  Activity: 17.5%
[9]
  pKa: 8
[4]
  Activity: 68.7%
Rattus norvegicus [13]
  Activity: 1.12%
Rattus norvegicus [14]
  Activity: Active
[2]
  Activity: 77.3%
Rattus norvegicus [15]
  Activity: inactive
[10]
  EC50: 22.7 µM
Rattus norvegicus [16]
  Activity: tde
[5]
  Activity: 85.8%
Rattus norvegicus [17]
  Activity: 0.23%
[7]
  Activity: 88%
Rattus norvegicus [18]
  Activity: Active
[8]
  IC50: 19.1 µM
Rattus norvegicus [19]
  Activity: inactive
Rattus norvegicus [20]
  Activity: Dose-dependent effect
Rattus norvegicus [21]
  Activity: 1.32%
Rattus norvegicus [22]
  Activity: inactive

## CC(C)CC1=NS(=O)(=O)c2cc(Br)ccc2N1
[2]
  Activity: 61.8%
[3]
  Activity: 85.8%

## CC(C)OC1=NS(=O)(=O)c2cc(F)ccc2N1
[1]
  Activity: 44.1%
[2]
  Activity: 87.5%

## CC(C)[S+]([O-])C1=NS(=O)(=O)c2cc(Cl)ccc2N1 (stereo not given)
[1]
  Activity: 89.8%
[2]
  Activity: 92.3%

## COc1ccc2c(c1)S(=O)(=O)NC(NC(C)C)=N2
[1]
  Activity: 4.4%
[2]
  Activity: 8.5%
Rattus norvegicus [16]
  Activity: tde
Rattus norvegicus [18]
  Activity: Active
Rattus norvegicus [22]
  Activity: inactive

## Cc1ccc2c(c1)S(=O)(=O)N=C(SC(C)C)N2
[2]
  Activity: 77%

## COc1ccc2c(c1)S(=O)(=O)N=C(OC(C)C)N2
[2]
  Activity: 80.8%

## CC(C)NC1=NS(=O)(=O)c2ccccc2N1
[2]
  Activity: 34.9%
[3]
  Activity: 73.7%

## CC(C)NC1=NS(=O)(=O)c2ccc(Cl)cc2N1
[1]
  Activity: 6.4%
[23]
  Activity: 76.7%
[2]
  Activity: 7.5%

## Cc1ccc2c(c1)S(=O)(=O)N=C(OC(C)C)N2
[2]
  Activity: 79.5%

## CC(C)SC1=NS(=O)(=O)c2cc(Br)ccc2N1
[1]
  Activity: 47.3%
[2]
  Activity: 90.3%

## CC(C)SC1=NS(=O)(=O)c2cc(F)ccc2N1
[1]
  Activity: 55.1%
[2]
  Activity: 88.7%

## CC(C)CC1=NS(=O)(=O)c2cc(Cl)ccc2N1
[1]
  Activity: 21%
[9]
  pKa: 8.52
[4]
  Activity: 55%
Rattus norvegicus [24]
  Activity: Active
[2]
  Activity: 43.2%
[10]
  EC50: 5.8 µM
[5]
  Activity: 64.7%
[7]
  Activity: 73.9%
[8]
  IC50: 5.8 µM
Rattus norvegicus [25]
  Activity: inactive

## CC(C)CSC1=NS(=O)(=O)c2cc(Cl)ccc2N1
[10]
  EC50: 6.2 µM
[6]
  EC50: 13.5 µM

## O=S1(=O)N=C(SCc2ccccc2)Nc2ccc(Cl)cc21
[10]
  EC50: 5.4 µM
[6]
  EC50: 11.7 µM

## CC(C)SC1=NS(=O)(=O)c2ccc(Br)cc2N1
[1]
  Activity: 33.8%
[2]
  Activity: 87%

## CC(C)OC1=NS(=O)(=O)c2ccccc2N1
[2]
  Activity: 90.4%

## CC(C)NC1=NS(=O)(=O)c2cc(Br)ccc2N1
[1]
  Activity: 6.7%
[23]
  Activity: 91%
[2]
  Activity: 8.1%

## CC(C)OC1=NS(=O)(=O)c2cc(Cl)c(Cl)cc2N1
[2]
  Activity: 73.7%

## CC(N/C(=N\C#N)Nc1ccncc1)C(C)(C)C (racemic) [PINACIDIL ANHYDROUS]
[4]
  Activity: 38.1%
[10]
  EC50: 0.62 µM
[5]
  Activity: 42.7%
[11]
  EC50: 28.3 µM
[6]
  EC50: 1.3 µM
[7]
  Activity: 44.9%
[8]
  IC50: 202 µM
[12]
  EC50: 8.1 µM
